Sampled rows, rich in hits. Any-hit rate of the full collection: about 3.9%.
TIM10 inh – TIM10 yeast growth inhibition; S. cerevisiae TIM10 strain growth, BacTiter-Glo luminescence, 24 h; inhibition, % at 10 µM; hit rate 1.4% among 330,000;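 active means inhibition of 40% or more at the single tested concentration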;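 further: wild-type TIM10 isogenic control strain grown at permissive 25 °C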
tim23-1 inh – tim23-1 yeast growth inhibition; S. cerevisiae tim23-1 growth, BacTiter-Glo luminescence, 24 h; inhibition, % at 20 µM; hit rate 1.3% among 330,000; AID 463212;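 active means growth inhibition of the mutant yeast at or above 50%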;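 further: temperature-sensitive mutant grown at 25 °C; plate controls were DMSO-treated mutant yeast for no effect and medium wells lacking yeast for full effect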
XBP1 UPR activ – activators of adaptive arm of unfolded protein response (XBP1). AID 463104. CHO-XBP1 luciferase reporter, IRE1-XBP1 UPR activation, luminescence; percent of tunicamycin response, DMSO as zero. hit rate 0.33% among 330,000. activation, % at 20 µM;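 active means versus positive control, 20 µM dose yields 30% or more activation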;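 further: 100% = tunicamycin at 10 µg/mL and 0% = DMSO only wells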
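Material: CHO-XBP1 cells stably carrying IRE1-XBP1-driven luciferase reporter | Medium: F12 with 10% serum | Compound dosing: 20 µM single concentration, DMSO 1% | Incubation: Overnight seeding at 37 °C, 6 h compound treatment at 37 °C | Detection: Steady-Glo luminescence read | Read-out basis: % activation of reporter signal versus tunicamycin and DMSO controls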
UPR CHOP act – activators of apoptotic arm of unfolded protein response (CHOP) | activation, % at 10 µM | CHO-CHOP luciferase reporter, UPR activation, luminescence; percent of tunicamycin response over DMSO baseline | hit rate 0.34% among 330,000 | AID 449763;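 active means at 10 µM dose, activation of 40% or more, normalized to positive control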;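 further: 100% = tunicamycin at 10 µg/mL and 0% = DMSO alone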
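System: CHO-CHOP luciferase reporter cell line; amount: 500 cells/well; buffer or medium: F12 medium containing 10% fetal bovine serum; incubation: 6 h compound exposure at 37 °C after overnight seeding; measured by: luciferase luminescence after 10 min with Steady-Glo reagent; evaluation: % reporter activation, DMSO baseline versus tunicamycin full activation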
tim10-1 inh – inhibits growth of tim10-1 mutant yeast | inhibition, % at 20 µM | AID 463190 | hit rate 2.2% among 330,000 | S. cerevisiae tim10-1 ts strain growth, BacTiter-Glo, 24 h;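 active means inhibition of at least 40%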;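 further: mutant grown at 25 °C; 0% = DMSO wells with yeast and 100% = wells holding no yeast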
tim10-1 conf – confirmation of tim10-1 mutant yeast growth inhibitors. shares compounds with tim10-1 inh. S. cerevisiae tim10-1 ts strain growth, BacTiter-Glo, 24 h. inhibition, % at 20 µM. hit rate 56% among 7,400;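 active means inhibition of yeast growth at or above a set limit in either of two repeat tests at 20 µM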;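 further: tim10-1 mutant grown at permissive 25 °C to find synthetic lethal compounds; 0% = DMSO yeast wells and 100% = medium wells without yeast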
Active calls of the source: *.

How did Cc1nn(-c2ccc3ccccc3c2)c(=O)c2ccccc12 do in these assays?
TIM10 inh: 35; tim23-1 inh: 40; XBP1 UPR activ: 4; UPR CHOP act: 2; tim10-1 inh: 40*; tim10-1 conf: 28

Results for O=C(COC(=O)c1ccc(Br)cc1)NC(=O)NCc1ccccc1 ?
TIM10 inh: 5; tim23-1 inh: 14; XBP1 UPR activ: -4; UPR CHOP act: -2; tim10-1 inh: 5

How did CCc1nc2ccccc2n1CC(=O)NC1CCS(=O)(=O)C1 (configuration not stated) do in these assays?
TIM10 inh: 1; tim23-1 inh: 11; XBP1 UPR activ: -1; UPR CHOP act: -1; tim10-1 inh: 2

Results for Cc1nc2c3cc(F)ccc3n(Cc3ccccc3F)c2s1 ?
TIM10 inh: 26; tim23-1 inh: 14; XBP1 UPR activ: 7; UPR CHOP act: -1; tim10-1 inh: 42*; tim10-1 conf: 13

How did Cc1ccc(S(=O)(=O)N2[C@@H](c3cccc(Cl)c3)C(C(=O)O)=CC[C@H]2c2cccs2)cc1 do in these assays?
TIM10 inh: -16; tim23-1 inh: -6; XBP1 UPR activ: 0; UPR CHOP act: 0; tim10-1 inh: 1

What do the screens show for `Cc1ccc(S(=O)(=O)/N=C(/c2ccc(F)cc2)N(C)C)cc1`?
TIM10 inh: 9; tim23-1 inh: 15; XBP1 UPR activ: 1; UPR CHOP act: 0; tim10-1 inh: 23

Results for O=c1c2ccccc2oc2cc(NCCCN3CCOCC3)ccc12 ?
TIM10 inh: -3; tim23-1 inh: 6; XBP1 UPR activ: 2; UPR CHOP act: 1; tim10-1 inh: 41*; tim10-1 conf: 7

What do the screens show for `CCc1ccccc1OCC(=O)Nc1cc(S(=O)(=O)N(CC)CC)ccc1N1CCOCC1`?
TIM10 inh: 20; tim23-1 inh: 30; XBP1 UPR activ: -1; UPR CHOP act: 1; tim10-1 inh: 14

Results for Cc1ccc2cccc(OCc3ccc(Br)cc3)c2n1 ?
TIM10 inh: 40; tim23-1 inh: 39; XBP1 UPR activ: -2; UPR CHOP act: 0; tim10-1 inh: 44*; tim10-1 conf: 17

What do the screens show for `S=C(NCc1ccc2[nH]c3c(c2c1)CCCC3)Nc1ccccc1Cl`?
TIM10 inh: 6; tim23-1 inh: 15; XBP1 UPR activ: -3; UPR CHOP act: 1; tim10-1 inh: 21

What do the screens show for `S=C(NCC1CCCO1)Nc1ccc(Cl)c(Cl)c1` (configuration not stated)?
TIM10 inh: 38; tim23-1 inh: 29; XBP1 UPR activ: 1; UPR CHOP act: 1; tim10-1 inh: 41*; tim10-1 conf: 26

What do the screens show for `CCCc1cc(C(=O)Cc2ccc(C(=O)OCC)o2)c(O)cc1O`?
TIM10 inh: 14; tim23-1 inh: 16; XBP1 UPR activ: 1; UPR CHOP act: -2; tim10-1 inh: 45*; tim10-1 conf: 15

What do the screens show for `COC(CN(C)C(C(=O)NC1CCCCC1)c1ccccc1)OC` (configuration not stated)?
TIM10 inh: -3; tim23-1 inh: 10; XBP1 UPR activ: -1; UPR CHOP act: -2; tim10-1 inh: 37

Results for O=C(O)c1cccc(C(=O)c2cccc(C(=O)O)c2)c1 ?
TIM10 inh: 4; tim23-1 inh: -10; XBP1 UPR activ: 0; UPR CHOP act: -1; tim10-1 inh: -5

What do the screens show for `CCC(C)N1CCNCC1` (configuration not stated)?
TIM10 inh: -9; tim23-1 inh: 3; XBP1 UPR activ: -2; UPR CHOP act: 0; tim10-1 inh: -2

What do the screens show for `COc1ccccc1N1C(=O)CC(Sc2nccc(C)n2)C1=O` (configuration not stated)?
TIM10 inh: 2; tim23-1 inh: 8; XBP1 UPR activ: -2; UPR CHOP act: 0; tim10-1 inh: -1

Results for C/C(CC(=O)Nc1ccc(Cl)c(C(F)(F)F)c1)=N\NC(=O)c1cnccn1 ?
TIM10 inh: 17; tim23-1 inh: 34; XBP1 UPR activ: -3; UPR CHOP act: 0; tim10-1 inh: 49*; tim10-1 conf: 25

How did Cc1ccc(N(CC(=O)NC2CCCCC2)C(=O)CNC(=O)c2ccco2)cc1F do in these assays?
TIM10 inh: 11; tim23-1 inh: -3; XBP1 UPR activ: 0; UPR CHOP act: -2; tim10-1 inh: -15

What do the screens show for `COc1ccc(S(=O)(=O)n2oc(=O)cc2-c2ccccc2)cc1`?
TIM10 inh: 14; tim23-1 inh: 14; XBP1 UPR activ: 0; UPR CHOP act: 2; tim10-1 inh: 43*; tim10-1 conf: 20

What do the screens show for `S=C(NCCc1ccccc1)Nc1ccc(Nc2ccccc2)cc1`?
TIM10 inh: 26; tim23-1 inh: 47; XBP1 UPR activ: -3; UPR CHOP act: -2; tim10-1 inh: 52*; tim10-1 conf: 34*

How did C=CCCN(Cc1ccccc1)S(=O)(=O)c1cc(Br)ccc1Br do in these assays?
TIM10 inh: -17; tim23-1 inh: 7; XBP1 UPR activ: -3; UPR CHOP act: 0; tim10-1 inh: 3

Results for COc1ccc(-c2cc(C3CCN(C(=O)OC(C)(C)C)CC3)[nH]n2)cc1 ?
TIM10 inh: 34; tim23-1 inh: 39; XBP1 UPR activ: -2; UPR CHOP act: 0; tim10-1 inh: 44*; tim10-1 conf: 39*

How did Nc1cc(Cl)ccc1Oc1ccc2ccccc2c1 do in these assays?
TIM10 inh: 9; tim23-1 inh: 28; XBP1 UPR activ: 1; UPR CHOP act: 1; tim10-1 inh: 61*; tim10-1 conf: 57*

How did COc1ccc([N+](=O)[O-])cc1NC1CCN(C(=O)c2cccs2)CC1 do in these assays?
TIM10 inh: 13; tim23-1 inh: 8; XBP1 UPR activ: -6; UPR CHOP act: 0; tim10-1 inh: 20

Results for CCSC(=O)CCCCCCCCCCCO ?
TIM10 inh: 15; tim23-1 inh: 26; XBP1 UPR activ: 0; UPR CHOP act: 3; tim10-1 inh: 40*; tim10-1 conf: 36*

What do the screens show for `CCOc1ccc(-c2noc(CCC(=O)NCC3CCCO3)n2)cc1OC` (configuration not stated)?
TIM10 inh: -8; tim23-1 inh: 15; XBP1 UPR activ: 2; UPR CHOP act: -1; tim10-1 inh: 12

How did O=C(CSc1n[nH]c(=O)n1C1CC1)c1c[nH]c2ccccc12 do in these assays?
TIM10 inh: 17; tim23-1 inh: 19; XBP1 UPR activ: 2; UPR CHOP act: 1; tim10-1 inh: -4

Results for Oc1cc(-c2ccccc2)c2ccccc2c1 ?
TIM10 inh: 7; tim23-1 inh: 47; XBP1 UPR activ: -1; UPR CHOP act: -1; tim10-1 inh: 54*; tim10-1 conf: 51*
